From ChEMBL document CHEMBL1145747, “Potent inhibition of NTPase/helicase of the West Nile Virus by ring-expanded ("fat") nucleoside analogues” (J Med Chem, 2003)
Converted amounts (≈) assume the structure as drawn.

How the values were obtained:
West Nile virus [1] = test: Inhibitory activity determined against west nile virus (WNV) NTPase/helicase (NTPase/helicase Non structural protein 3) using DNA as substrate; type: functional
Outline: (§1)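 WNV NTPase/helicase (2 pmol), purified from culture medium of virus-infected Vero E6 cells, unwinding a partially hybridized 32P 5'-labelled duplex (26-mer release strand on 40-mer template; DNA or RNA per line, 4.7 pM nucleotide base). Conditions: ATP at Km (9.5 µM), 20 mM Tris/HCl pH 7.5, 2 mM MgCl2, 30 min at 30 °C. Released strand resolved on TBE-PAGE and its radioactivity counted. IC50 is 50% of compound-free unwinding; representative of three independent experiments.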

[2] = target: T1, ATP-dependent RNA helicase SUPV3L1, mitochondrial (Homo sapiens, UniProt Q8IYB8); test: Inhibitory activity determined against human Suv3 helicase using DNA as substrate
T1 sequence (Q8IYB8 whole entry): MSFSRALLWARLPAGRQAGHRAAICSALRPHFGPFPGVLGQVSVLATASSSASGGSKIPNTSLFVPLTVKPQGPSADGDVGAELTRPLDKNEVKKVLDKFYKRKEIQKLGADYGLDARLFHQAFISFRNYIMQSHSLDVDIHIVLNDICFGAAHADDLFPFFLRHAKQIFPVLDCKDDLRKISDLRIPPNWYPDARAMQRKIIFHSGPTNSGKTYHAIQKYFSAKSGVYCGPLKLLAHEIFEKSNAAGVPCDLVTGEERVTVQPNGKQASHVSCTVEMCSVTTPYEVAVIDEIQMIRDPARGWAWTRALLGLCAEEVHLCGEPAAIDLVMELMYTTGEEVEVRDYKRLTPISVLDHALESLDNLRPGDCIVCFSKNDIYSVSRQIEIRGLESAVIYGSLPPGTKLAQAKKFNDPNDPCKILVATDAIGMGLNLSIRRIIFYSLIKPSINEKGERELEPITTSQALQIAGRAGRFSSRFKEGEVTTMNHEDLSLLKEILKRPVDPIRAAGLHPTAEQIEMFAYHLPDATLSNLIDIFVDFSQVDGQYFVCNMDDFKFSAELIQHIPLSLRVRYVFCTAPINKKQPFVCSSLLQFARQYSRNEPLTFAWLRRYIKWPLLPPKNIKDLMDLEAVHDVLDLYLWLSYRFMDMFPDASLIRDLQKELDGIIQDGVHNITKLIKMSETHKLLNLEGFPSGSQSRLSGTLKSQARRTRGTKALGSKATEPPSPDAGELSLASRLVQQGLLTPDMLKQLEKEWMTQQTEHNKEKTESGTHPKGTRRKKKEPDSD
Outline: (§2)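 Human Suv3(Δ1-159), expressed in E. coli from pQE60, 0.2 pmol per assay. Substrate: partially hybridized 32P-labelled DNA or RNA duplex (per line), 4.7 pM nucleotide base. Run with ATP at its Km of 4.2 µM in Tris/HCl pH 7.5 with MgCl2, 30 min at 30 °C. Released strand separated by TBE-PAGE and quantified by 32P counting. IC50 is 50% of control unwinding; representative of three experiments.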

West Nile virus [3] = test: Inhibitory activity against west nile virus (WNV) NTPase/helicase (NTPase/helicase Non structural protein 3) using RNA as substrate; type: functional; outline: as §1
[4] = target: T1, ATP-dependent RNA helicase SUPV3L1, mitochondrial; test: Inhibitory activity against human Suv3 helicase using RNA as substrate; outline: as §2
West Nile virus [5] = test: Inhibitory activity against west nile virus (WNV) NTPase/helicase (NTPase/helicase Non structural protein 3) using DNA as substrate; type: functional; outline: as §1
West Nile virus [6] = test: Inhibitory activity determined against west nile virus (WNV) NTPase/helicase (NTPase/helicase Non structural protein 3) using RNA as substrate; type: functional; outline: as §1

IC50 (West Nile virus [1]) | IC50 [2] | IC50 [4] | IC50 (West Nile virus [6]) | Compound | ED200 (West Nile virus [3]) | ED200 (West Nile virus [5])
> 300 µg/mL | – | – | – | CCNc1nc(=O)c2c(ncn2C2O[C@H](CO)[C@@H](O)C2O)c(=O)[nH]1 (single isomer, unassigned) | – | –
> 300 µg/mL | – | – | – | CCCCCCCCNc1nc(=O)c2ncn([C@@H]3O[C@H](CO)[C@@H](O)C3O)c2c(=O)[nH]1 (single isomer, unassigned) | – | –
> 300 µg/mL | – | – | – | CCCCCCCNc1nc(=O)c2c(ncn2C2O[C@H](CO)[C@@H](O)C2O)c(=O)[nH]1 (single isomer, unassigned) | – | –
5 µg/mL (≈ 8.87 µM) | > 887 µM | 53.2 µM | 100 µg/mL (≈ 177 µM) | CCCCCCCCCCCCCCCCCCNc1nc(=O)c2ncn([C@@H]3O[C@H](CO)[C@@H](O)C3O)c2c(=O)[nH]1 (single isomer, unassigned) | – | –
> 500 µg/mL | – | – | – | O=c1nc(NCCCCc2ccccc2)[nH]c(=O)c2c1ncn2C1O[C@H](CO)[C@@H](O)C1O (single isomer, unassigned) | – | –
> 500 µg/mL | – | – | – | O=c1nc(NCc2ccccc2)[nH]c(=O)c2c1ncn2C1O[C@H](CO)[C@@H](O)C1O (single isomer, unassigned) | – | –
> 300 µg/mL | – | – | – | CCCCCCNc1nc(=O)c2c(ncn2C2O[C@H](CO)[C@@H](O)C2O)c(=O)[nH]1 (single isomer, unassigned) | – | –
> 300 µg/mL | – | – | – | CN(C)c1nc(=O)c2c(ncn2C2O[C@H](CO)[C@@H](O)C2O)c(=O)[nH]1 (single isomer, unassigned) | – | –
30 µg/mL (≈ 66.4 µM) | > 1110 µM | 1110 µM | 300 µg/mL (≈ 664 µM) | CCCCCCCCCCNc1nc(=O)c2ncn([C@@H]3O[C@H](CO)[C@@H](O)C3O)c2c(=O)[nH]1 (single isomer, unassigned) | – | –
> 300 µg/mL | – | – | – | CNc1nc(=O)c2c(ncn2C2O[C@H](CO)[C@@H](O)C2O)c(=O)[nH]1 (single isomer, unassigned) | – | –
> 300 µg/mL | – | – | – | CCCCCNc1nc(=O)c2c(ncn2C2O[C@H](CO)[C@@H](O)C2O)c(=O)[nH]1 (single isomer, unassigned) | – | –
> 300 µg/mL | – | – | – | CCCNc1nc(=O)c2c(ncn2C2O[C@H](CO)[C@@H](O)C2O)c(=O)[nH]1 (single isomer, unassigned) | – | –
1 µg/mL (≈ 2.09 µM) | > 1040 µM | 313 µM | 10 µg/mL (≈ 20.9 µM) | CCCCCCCCCCCCNc1nc(=O)c2ncn([C@@H]3O[C@H](CO)[C@@H](O)C3O)c2c(=O)[nH]1 (single isomer, unassigned) | – | –
3 µg/mL (≈ 6.47 µM) | 539 µM | 324 µM | 100 µg/mL (≈ 216 µM) | CCCCCCCCCCCCNc1nc(=O)c2c(ncn2[C@@H]2C[C@H](O)[C@@H](CO)O2)c(=O)[nH]1 | – | –
> 300 µg/mL | – | – | – | CCCCNc1nc(=O)c2c(ncn2C2O[C@H](CO)[C@@H](O)C2O)c(=O)[nH]1 (single isomer, unassigned) | – | –
3 µg/mL (≈ 6.47 µM) | 6.47 µM | > 1080 µM | 1.5 µg/mL (≈ 3.24 µM) | CCCCCCCCCCCCNc1nc(=O)c2c(ncn2[C@H]2C[C@H](O)[C@@H](CO)O2)c(=O)[nH]1 | – | –
3 µg/mL (≈ 5.91 µM) | 591 µM | 59.1 µM | > 500 µg/mL | CCCCCCCCCCCCCCNc1nc(=O)c2ncn([C@@H]3O[C@H](CO)[C@@H](O)C3O)c2c(=O)[nH]1 (single isomer, unassigned) | – | –
250 µg/mL (≈ 467 µM) | > 933 µM | 56 µM | 500 µg/mL (≈ 933 µM) | CCCCCCCCCCCCCCCCNc1nc(=O)c2ncn([C@@H]3O[C@H](CO)[C@@H](O)C3O)c2c(=O)[nH]1 (single isomer, unassigned) | – | –
> 500 µg/mL | – | – | – | O=c1nc(NCCc2ccccc2)[nH]c(=O)c2c1ncn2C1O[C@H](CO)[C@@H](O)C1O (single isomer, unassigned) | – | –
> 500 µg/mL | – | – | – | O=c1nc(NCCCc2ccccc2)[nH]c(=O)c2c1ncn2C1O[C@H](CO)[C@@H](O)C1O (single isomer, unassigned) | – | –

Compound | IC50 (West Nile virus [1]) | IC50 [2] | IC50 [4] | IC50 (West Nile virus [6]) | ED200 (West Nile virus [3]) | ED200 (West Nile virus [5])
O=c1nc(Nc2ccccc2)[nH]c(=O)c2c1ncn2C1O[C@H](CO)[C@@H](O)C1O (single isomer, unassigned) | – | > 1290 µM | > 1290 µM | – | 100 µg/mL | 300 µg/mL
CCCCCCCCCCCCNc1nc(O)c2ncnc-2c(O)n1 | > 500 µg/mL | > 1440 µM | > 1440 µM | > 500 µg/mL | – | –
CCCCCCCCCCCCNc1nc(=O)c2c(ncn2Cc2ccc(OC)cc2)c(=O)[nH]1 | 5 µg/mL (≈ 10.7 µM) | > 1070 µM | > 1070 µM | 1 µg/mL (≈ 2.14 µM) | – | –
